Test results from ChEMBL document CHEMBL4311935, “Synthesis and antitumor activity of fluorouracil - oleanolic acid/ursolic acid/glycyrrhetinic acid conjugates” (Medchemcomm, 2019).
Activity calls are given as the source filed them. No cut-off for these calls is given here.

Key:
A549 [1] = experiment: Induction of apoptosis in human A549 cells assessed as early apoptotic cells at 20 uM after 48 hrs by AnnexinV-FITC/propidium iodide staining based flow cytometry analysis (reference value: 0.99 %); assay type: functional
A549 [2] = experiment: Induction of apoptosis in human A549 cells assessed as activation of caspase-3 at 15 uM using FITC-DEVD-FMK as substrate after 48 hrs by flow cytometric analysis (reference value: 5.99 %); assay type: functional
A549 [3] = experiment: Induction of apoptosis in human A549 cells assessed as late apoptotic cells at 10 uM after 48 hrs by AnnexinV-FITC/propidium iodide staining based flow cytometry analysis (reference value: 4.19 %); assay type: functional
A549 [4] = experiment: Induction of apoptosis in human A549 cells assessed as activation of caspase-8 at 20 uM using FITC-DEVD-FMK as substrate after 48 hrs by flow cytometric analysis (reference value: 9.76 %); assay type: functional
A549 [5] = experiment: Induction of cell cycle arrest in human A549 cells assessed as accumulation at G1 phase at 10 uM after 48 hrs by RNase/propidium iodide staining based flow cytometry analysis (reference value: 70.63 %); assay type: functional
Outline: (§1)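 A549 cells were grown in dishes for 24 h, then treated at 0, 10, 15 or 20 μM for 48 h. Cells were washed in cold PBS, fixed in cold 75% ethanol and held at −20 °C for 36 h. They were then treated with RNase A (100 μg mL–1) for 30 min and stained with propidium iodide (1 mg mL–1 stock) for 10 min in the dark before flow cytometry.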

MCF7 = experiment: Cytotoxicity against human MCF7 cells assessed as cell growth inhibition after 48 hrs by MTT assay; assay type: functional, cell-based; conditions: MCF7, 48 h
A549 [6] = experiment: Induction of cell cycle arrest in human A549 cells assessed as accumulation at G2 phase at 20 uM after 48 hrs by RNase/propidium iodide staining based flow cytometry analysis (reference value: 5.14 %); assay type: functional; outline: as §1
A549 [7] = experiment: Induction of apoptosis in human A549 cells assessed as stimulation of intracellular calcium influx by measuring fluorescence intensity at 10 to 15 uM after 48 hrs by Fluo-3/AM probe based flow cytometry analysis; assay type: functional, cell-based
Outline: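 Cells were seeded in six-well plates for 24 h, then treated at 0, 10 or 15 μM for 48 h. They were harvested, washed three times in serum-free RPMI 1640 and loaded with Fluo-3 AM (0.5 μM) for 60 min. After two washes and resuspension in serum-free medium, fluorescence was measured immediately by flow cytometry.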

A549 [8] = experiment: Induction of cell cycle arrest in human A549 cells assessed as accumulation at S phase at 20 uM after 48 hrs by RNase/propidium iodide staining based flow cytometry analysis (reference value: 24.23 %); assay type: functional; outline: as §1
A549 [9] = experiment: Induction of apoptosis in human A549 cells assessed as activation of caspase-8 at 10 uM using FITC-DEVD-FMK as substrate after 48 hrs by flow cytometric analysis (reference value: 9.76 %); assay type: functional
A549 [10] = experiment: Induction of apoptosis in human A549 cells assessed as stimulation of ROS generation at 25 uM after 48 hrs by DCFH-DA staining-based flow cytometric analysis (reference value: 42.5 %); assay type: functional
K562 = experiment: Cytotoxicity against human K562 cells assessed as cell growth inhibition after 48 hrs by MTT assay; assay type: functional, cell-based; conditions: K562, 48 h
A549 [11] = experiment: Induction of apoptosis in human A549 cells assessed as early apoptotic cells at 10 uM after 48 hrs by AnnexinV-FITC/propidium iodide staining based flow cytometry analysis (reference value: 0.99 %); assay type: functional
L02 = experiment: Cytotoxicity against human LO2 cells assessed as cell growth inhibition after 48 hrs by MTT assay; assay type: cell-based; conditions: L02, 48 h
A549 [12] = experiment: Cytotoxicity against human A549 cells assessed as cell growth inhibition after 48 hrs by MTT assay; assay type: functional, cell-based; conditions: A549, 48 h
A549 [13] = experiment: Induction of cell cycle arrest in human A549 cells assessed as accumulation at S phase at 10 uM after 48 hrs by RNase/propidium iodide staining based flow cytometry analysis (reference value: 24.23 %); assay type: functional; outline: as §1
A549 [14] = experiment: Induction of cell cycle arrest in human A549 cells assessed as accumulation at G1 phase at 20 uM after 48 hrs by RNase/propidium iodide staining based flow cytometry analysis (reference value: 70.63 %); assay type: functional; outline: as §1
A549 [15] = experiment: Induction of apoptosis in human A549 cells assessed as stimulation of ROS generation at 20 uM after 48 hrs by DCFH-DA staining-based flow cytometric analysis (reference value: 42.5 %); assay type: functional
Bel-7402 = experiment: Cytotoxicity against human Bel7402 cells assessed as cell growth inhibition after 48 hrs by MTT assay; assay type: functional, cell-based; conditions: Bel-7402, 48 h
A549 [16] = experiment: Induction of apoptosis in human A549 cells assessed as early apoptotic cells at 15 uM after 48 hrs by AnnexinV-FITC/propidium iodide staining based flow cytometry analysis (reference value: 0.99 %); assay type: functional
A549 [17] = experiment: Induction of apoptosis in human A549 cells assessed as activation of caspase-8 at 15 uM using FITC-DEVD-FMK as substrate after 48 hrs by flow cytometric analysis (reference value: 9.76 %); assay type: functional
A549 [18] = experiment: Induction of apoptosis in human A549 cells assessed as activation of caspase-3 at 10 uM using FITC-DEVD-FMK as substrate after 48 hrs by flow cytometric analysis (reference value: 5.99 %); assay type: functional
A549 [19] = experiment: Induction of cell cycle arrest in human A549 cells assessed as accumulation at G2 phase at 15 uM after 48 hrs by RNase/propidium iodide staining based flow cytometry analysis (reference value: 5.14 %); assay type: functional; outline: as §1
NCI/ADR-RES = experiment: Cytotoxicity against human MCF7/ADR cells assessed as cell growth inhibition after 48 hrs by MTT assay; assay type: functional, cell-based
A549 [20] = experiment: Induction of apoptosis in human A549 cells assessed as activation of caspase-3 at 20 uM using FITC-DEVD-FMK as substrate after 48 hrs by flow cytometric analysis (reference value: 5.99 %); assay type: functional
A549 [21] = experiment: Induction of cell cycle arrest in human A549 cells assessed as accumulation at G2 phase at 10 uM after 48 hrs by RNase/propidium iodide staining based flow cytometry analysis (reference value: 5.14 %); assay type: functional; outline: as §1
A549 [22] = experiment: Induction of apoptosis in human A549 cells assessed as late apoptotic cells at 15 uM after 48 hrs by AnnexinV-FITC/propidium iodide staining based flow cytometry analysis (reference value: 4.19 %); assay type: functional
A549 [23] = experiment: Induction of apoptosis in human A549 cells assessed as late apoptotic cells at 20 uM after 48 hrs by AnnexinV-FITC/propidium iodide staining based flow cytometry analysis (reference value: 4.19 %); assay type: functional
A549 [24] = experiment: Induction of cell cycle arrest in human A549 cells assessed as accumulation at G1 phase at 15 uM after 48 hrs by RNase/propidium iodide staining based flow cytometry analysis (reference value: 70.63 %); assay type: functional; outline: as §1
K562/Adr = experiment: Cytotoxicity against human K562/ADR cells assessed as cell growth inhibition after 48 hrs by MTT assay; assay type: functional, cell-based
A549/TR = experiment: Cytotoxicity against human A549/T cells assessed as cell growth inhibition after 48 hrs by MTT assay; assay type: functional, cell-based
Bel7402/5-FU = experiment: Cytotoxicity against human Bel7402/5-FU cells assessed as cell growth inhibition after 48 hrs by MTT assay; assay type: functional, cell-based
A549 [25] = experiment: Induction of cell cycle arrest in human A549 cells assessed as accumulation at S phase at 15 uM after 48 hrs by RNase/propidium iodide staining based flow cytometry analysis (reference value: 24.23 %); assay type: functional; outline: as §1

Compound CC1(C)[C@@H](O)CC[C@]2(C)[C@H]3C(=O)C=C4[C@@H]5C[C@@](C)(C(=O)OCCCCCCCCn6cc(F)c(=O)[nH]c6=O)CC[C@]5(C)CC[C@@]4(C)[C@]3(C)CC[C@@H]12 has an Activity (A549 [1]) of 3.5%, an Activity (A549 [2]) of 50.9% and an Activity (A549 [3]) of 5.43%. It also gave an Activity (A549 [4]) of 32.4%, an Activity (A549 [5]) of 73.61% and an IC50 (MCF7) of 12.9 µM. The Activity (A549 [6]) was 2.81%, the Activity (A549 [7]) was “Active” and the Activity (A549 [8]) was 5.01%. The Activity (A549 [9]) was 9.26%, the Activity (A549 [10]) was 34.9% and the IC50 (K562) was 9.8 µM. The Activity (A549 [11]) was 1.61%, the IC50 (L02) was 20.9 µM and the IC50 (A549 [12]) was 15.7 µM. For the same compound, the Activity (A549 [13]) was 20.81%, the Activity (A549 [14]) was 92.18% and the Activity (A549 [15]) was 40.5%. The IC50 (Bel-7402) was 21 µM, the Activity (A549 [16]) was 2.71% and the Activity (A549 [17]) was 12.7%. The Activity (A549 [18]) was 24.5%, the Activity (A549 [19]) was 4.27% and the IC50 (NCI/ADR-RES) was 23.4 µM. The Activity (A549 [20]) was 64.7%, the Activity (A549 [21]) was 5.58% and the Activity (A549 [22]) was 31.91%. The Activity (A549 [23]) was 46.4%, the Activity (A549 [24]) was 76.07% and the IC50 (K562/Adr) was 27 µM. It also gave an IC50 (A549/TR) of 20.7 µM, an IC50 (Bel7402/5-FU) of 19.8 µM and an Activity (A549 [25]) of 19.66%.
